This is an account of results in ChEMBL document CHEMBL1141405, “Design and synthesis of novel sulfonamide-containing bradykinin hB2 receptor antagonists. 2. Synthesis and structure-activity relationships of alpha,alpha-cycloalkylglycine sulfonamides” (J Med Chem, 2007).

Molecules are shown by their SMILES. Calls of active or inactive are those of the source. The rule behind the calls is not given here. Some results are limits rather than exact numbers.

What is called Ki is a measure of affinity in units of concentration, obtained from inhibition or displacement.

In experiment [1] the target is T1, B2 bradykinin receptor (Homo sapiens, UniProt P30411).
T1 sequence (P30411 whole entry): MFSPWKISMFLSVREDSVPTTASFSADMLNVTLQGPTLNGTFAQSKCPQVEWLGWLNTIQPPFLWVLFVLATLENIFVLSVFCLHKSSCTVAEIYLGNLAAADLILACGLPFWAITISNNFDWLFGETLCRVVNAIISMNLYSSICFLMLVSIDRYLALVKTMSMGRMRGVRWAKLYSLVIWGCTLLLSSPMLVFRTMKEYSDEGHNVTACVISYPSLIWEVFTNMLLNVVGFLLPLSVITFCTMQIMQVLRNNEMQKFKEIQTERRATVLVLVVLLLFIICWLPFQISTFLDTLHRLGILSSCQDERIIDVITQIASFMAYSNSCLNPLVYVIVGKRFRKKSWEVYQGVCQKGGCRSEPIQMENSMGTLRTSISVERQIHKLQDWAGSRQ
As to the kind of experiment: Displacement of [3H]BK from human bradykinin B2 receptor transfected in CHO cells. The class given is cell-based. The method in brief: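 pKi from inhibition of specific [3H]-BK binding to membrane preparations of CHO cells stably transfected with the human B2 receptor.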
(In general: In a radioligand displacement assay an active substance lowers the binding of a labelled ligand.)

The target in experiment [2] is T1, B2 bradykinin receptor. As to the kind of experiment: Antagonist potency at human bradykinin B2 receptor assessed as effect on inositol monophosphate accumulation in CHOdhfr- cells. Format: functional, cell-based. Conditions: read-out: pA2 (converted). The procedure, abridged: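 pA2 derived from antagonism of bradykinin-stimulated inositol monophosphate accumulation in CHOdhfr- cells stably transfected with the human B2 receptor.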

In experiment [3] the target is T2, B2 bradykinin receptor (Cavia porcellus, UniProt O70526).
T2 sequence (O70526 whole entry): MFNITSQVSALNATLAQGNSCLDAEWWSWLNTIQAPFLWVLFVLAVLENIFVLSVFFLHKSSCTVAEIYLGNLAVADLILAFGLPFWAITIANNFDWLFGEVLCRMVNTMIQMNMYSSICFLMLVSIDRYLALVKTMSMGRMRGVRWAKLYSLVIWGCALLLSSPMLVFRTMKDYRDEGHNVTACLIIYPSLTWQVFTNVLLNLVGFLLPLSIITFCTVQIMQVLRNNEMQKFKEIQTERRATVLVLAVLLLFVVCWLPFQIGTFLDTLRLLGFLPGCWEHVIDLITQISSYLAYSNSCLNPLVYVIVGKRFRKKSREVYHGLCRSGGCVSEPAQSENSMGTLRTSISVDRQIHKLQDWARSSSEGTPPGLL
Description: Antagonist potency on BK-induced contraction of guinea pig ileum longitudinal smooth muscle. Format: functional, tissue-based. Particulars: read-out: pA2 (converted).

In experiment [4] the target is T3, B2 bradykinin receptor (Cavia porcellus) (UniProt O70526).
T3 sequence (whole entry): T2 sequence (O70526 whole entry)
Description: Inhibition of BK-induced bronchoconstriction in Dunkin Hartley guinea pig at 300 nmol/kg, it. The class given is functional. Set-up: scale not given: the % may be the effect or the level left. The method in brief:
(§1)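 Compound was given intratracheally to anaesthetized guinea pigs. Five min later, BK (10 nmol/kg iv) challenge was given and repeated every 30 min for 210 min. Pulmonary insufflation pressure was monitored. Result is Σ%: residual BK response as % of basal, normalized to control at 5–210 min time points, expressed as % of theoretical maximum.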

In experiment [5] the target is T3, B2 bradykinin receptor (Cavia porcellus). As to the kind of experiment: Inhibition of BK-induced bronchoconstriction in Dunkin Hartley guinea pig at 10 nmol/kg, it. The class given is functional. Set-up: scale not given: the % may be the effect or the level left. The method in brief: as §1
Experiment [6] has as its target T4, B1 bradykinin receptor (Homo sapiens, UniProt P46663).
T4 sequence (P46663 whole entry): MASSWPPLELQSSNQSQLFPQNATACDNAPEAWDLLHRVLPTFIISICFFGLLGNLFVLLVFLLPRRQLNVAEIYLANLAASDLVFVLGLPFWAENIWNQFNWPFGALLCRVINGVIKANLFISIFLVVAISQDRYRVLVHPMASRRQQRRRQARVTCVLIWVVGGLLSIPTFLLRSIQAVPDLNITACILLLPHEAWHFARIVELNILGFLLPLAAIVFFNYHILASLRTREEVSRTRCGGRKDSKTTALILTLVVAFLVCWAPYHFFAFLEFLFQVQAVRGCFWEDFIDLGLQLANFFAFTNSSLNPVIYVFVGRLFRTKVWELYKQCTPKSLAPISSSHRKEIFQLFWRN
As to the kind of experiment: Binding affinity to human bradykinin B1 receptor.

In experiment [7] the target is T3, B2 bradykinin receptor (Cavia porcellus). As to the kind of experiment: Effect on BK-induced hypotension in Dunkin Hartley guinea pig at 300 nmol/kg, it. The class given is functional. The procedure, abridged:
(§2)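 Compound was given intratracheally to anaesthetized guinea pigs. Five min later, BK (10 nmol/kg iv) challenge was given and repeated every 30 min for 210 min. Blood pressure was monitored. Result is Σ%: residual BK response as % of basal, normalized to control at each observation time (5–210 min), expressed as % of theoretical maximum.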

For experiment [8] the target is unchanged. As to the kind of experiment: Inhibition of BK-induced bronchoconstriction in Dunkin Hartley guinea pig at 100 nmol/kg, it. The class given is functional. On the set-up: scale not given: the % may be the effect or the level left. The method in brief:
as §1

Experiment [9] has the same target. Description: Effect on BK-induced hypotension in Dunkin Hartley guinea pig at 100 nmol/kg, it. Format: functional. The method in brief: as §2
The target is the same in experiment [10]. Description: Inhibition of BK-induced bronchoconstriction in Dunkin Hartley guinea pig at 30 nmol/kg, it. The class given is functional. Set-up: scale not given: the % may be the effect or the level left. The method in brief:
as §1

Experiment [11] concerns the target Muscarinic acetylcholine receptor (Homo sapiens) (UniProt P20309+P08173+P11229+P08172+P08912). Description: Activity at muscarinic receptor at 1 uM. Format: protein assay.
For experiment [12], the species on record is Homo sapiens. As to the kind of experiment: Activity at nicotinic receptor at 1 uM.

For the compound `Cc1cc(C)c2cccc(OCc3c(Cl)ccc(S(=O)(=O)N4CCC[C@@H]4C(=O)NCCCNC(=O)c4ccc(C(=N)N)cc4)c3Cl)c2n1`, the Ki in experiment [1] is 0.398 nM; in experiment [6], greater than 10 µM. Also, the Kb in [2] was 0.398 nM; in experiment [3], 0.316 nM. Also, the Activity in experiment [4] was found to be 96%; in experiment [5] it was 73%; in experiment [7] it was 100%.

As for `Cc1cc(C)c2cccc(OCc3c(Cl)ccc(S(=O)(=O)NC(C)(C)C(=O)N4CCN(C(=O)[C@@H](N)CCCCN(C)C)CC4)c3Cl)c2n1`, in experiment [3], the Kb was 0.2 nM. In addition, the figures for the Activity in experiment [4] and in [7] were 37% and 69%, respectively. In experiment [6], this compound gave an inhibition constant Ki greater than 10 µM.

Regarding `Cc1cc(C)c2cccc(OCc3c(Cl)ccc(S(=O)(=O)NC4(C(=O)N5CCN(C(=O)[C@@H](N)CCC[N+](C)(C)C)CC5)CCOCC4)c3Cl)c2n1` [FASITIBANT], the Activity in experiment [8] stood at 13%; in [9] it was 60%; in experiment [10], 39%; in experiment [5], 63%. In addition, in experiment [6], the Ki is greater than 10 µM. The outcome in experiment [11] and in experiment [12] was inactive.

Consider `Cc1cc(C)c2cccc(OCc3c(Cl)ccc(S(=O)(=O)NC(C)(C)C(=O)N4CCN(C(=O)C[C@@H](N)CCCN(C)C)CC4)c3Cl)c2n1`, for which the Kb in [3] was 0.1 nM. For the same compound, the results for the Activity in experiment [4] and in experiment [7] were 20% and 63%, respectively. In [6], this compound showed an inhibition constant (Ki) greater than 10 µM.

For the compound `Cc1cc(C)c2cccc(OCc3c(Cl)ccc(S(=O)(=O)NC(C)(C)C(=O)N4CCN(C(=O)[C@@H](N)CCCCNC(=N)N)CC4)c3Cl)c2n1`, the inhibition constant Ki was 0.631 nM in [1] and greater than 10 µM in [6]. In addition, the Kb in [2] was 0.794 nM; in [3] it was 0.1 nM. Also, the Activity in experiment [4] is 54%; in experiment [7] it was 78%.

Regarding `Cc1cc(C)c2cccc(OCc3c(Cl)ccc(S(=O)(=O)NC4(C(=O)N5CCN(C(=O)[C@@H](N)CCCCNC(=N)N)CC5)CCCC4)c3Cl)c2n1`, the Ki in [1] was 1 nM; in experiment [6] it was greater than 10 µM. In addition, the Kb in experiment [2] is 0.251 nM; in experiment [3], 0.1 nM. Besides, the Activity in experiment [4] was determined as 36%; in experiment [7], 75%.

As for `Cc1cc(C)c2cccc(OCc3c(Cl)ccc(S(=O)(=O)NC4(C(=O)N5CCN(C(=O)C[C@@H](N)CCCN(C)C)CC5)CCCC4)c3Cl)c2n1`, the Ki in [1] was 0.631 nM; in experiment [6], greater than 10 µM. For the same compound, the Kb in [2] is 1.58 nM; in experiment [3], 0.0398 nM. For the same compound, the Activity in experiment [4] amounted to 21%; in experiment [7], 51%.

Take `Cc1cc(C)c2cccc(OCc3c(Cl)ccc(S(=O)(=O)NC4(C(=O)N5CCN(C(=O)[C@@H](N)CCCCN(C)C)CC5)CCCC4)c3Cl)c2n1`: the Ki is 1.58 nM in experiment [1] and greater than 10 µM in experiment [6]. Moreover, the Kb is 0.794 nM in experiment [2] and 0.158 nM in [3]. Moreover, the results for the Activity in experiment [4] and in experiment [7] were 29% and 67%, respectively.

`Cc1cc(C)c2cccc(OCc3c(Cl)ccc(S(=O)(=O)NC(C)(C)C(=O)N4CCN(C(=O)[C@@H](N)CCCN(C)C)CC4)c3Cl)c2n1`: the Kb in experiment [3] is 0.1 nM. Further, the Activity turned out to be 39% in experiment [4] and 79% in [7]. The inhibition constant (Ki) in experiment [6] was greater than 10 µM.
